According to ChEMBL document CHEMBL1138842, “Fluorinated phenylcyclopropylamines. 2. Effects of aromatic ring substitution and of absolute configuration on inhibition of microbial tyramine oxidase” (J Med Chem, 2004):
Counter-ions that a name gives are not always drawn.

What was measured:
[1] = Ionization constant was determined; format: physicochemical
Summary of the method: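 Determined by pH-metric titration in 0.1 M KNO₃ at 21 °C.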

[2] = Inhibitory concentration against tyramine oxidase of Arthrobacter spp.; Not determined.
[3] = Inhibitory concentration against tyramine oxidase of Arthrobacter spp.; Irreversible inhibition
[4] = Inhibitory concentration against tyramine oxidase of Arthrobacter spp.; Competitive inhibition
[5] = target: T1, Amine oxidase [flavin-containing] B (Homo sapiens, UniProt P27338); test: Inhibitory concentration for human liver monoamine oxidase B
T1 sequence (P27338 whole entry): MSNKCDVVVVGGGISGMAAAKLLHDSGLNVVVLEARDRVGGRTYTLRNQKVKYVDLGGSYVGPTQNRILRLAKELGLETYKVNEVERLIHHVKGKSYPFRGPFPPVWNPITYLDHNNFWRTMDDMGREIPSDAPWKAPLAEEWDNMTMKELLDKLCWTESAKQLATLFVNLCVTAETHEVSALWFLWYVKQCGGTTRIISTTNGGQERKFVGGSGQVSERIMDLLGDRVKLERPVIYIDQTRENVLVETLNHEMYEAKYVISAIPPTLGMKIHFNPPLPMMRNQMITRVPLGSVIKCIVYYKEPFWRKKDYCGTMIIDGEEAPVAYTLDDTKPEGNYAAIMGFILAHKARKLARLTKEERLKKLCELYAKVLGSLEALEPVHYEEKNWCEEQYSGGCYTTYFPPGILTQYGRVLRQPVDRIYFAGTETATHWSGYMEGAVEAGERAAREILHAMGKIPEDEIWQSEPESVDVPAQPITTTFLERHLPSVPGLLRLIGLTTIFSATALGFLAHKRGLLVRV

[6] = target: T2, Amine oxidase [flavin-containing] A (Homo sapiens, UniProt P21397); test: Inhibitory concentration for human liver monoamine oxidase A
T2 sequence (P21397 whole entry): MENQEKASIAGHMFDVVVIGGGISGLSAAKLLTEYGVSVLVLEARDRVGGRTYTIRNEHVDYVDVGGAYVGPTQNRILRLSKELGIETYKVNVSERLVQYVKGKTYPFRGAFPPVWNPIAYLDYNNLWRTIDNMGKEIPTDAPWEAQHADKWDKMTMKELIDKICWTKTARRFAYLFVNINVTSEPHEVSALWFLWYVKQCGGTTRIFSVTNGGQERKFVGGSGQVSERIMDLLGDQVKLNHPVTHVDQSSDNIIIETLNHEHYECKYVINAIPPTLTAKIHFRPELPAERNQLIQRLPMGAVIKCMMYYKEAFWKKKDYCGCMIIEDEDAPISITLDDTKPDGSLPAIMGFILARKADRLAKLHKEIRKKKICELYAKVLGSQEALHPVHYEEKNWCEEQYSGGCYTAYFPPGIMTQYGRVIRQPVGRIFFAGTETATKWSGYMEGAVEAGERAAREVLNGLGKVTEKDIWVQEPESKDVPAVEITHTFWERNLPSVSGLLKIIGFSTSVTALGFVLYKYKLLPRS

[7] = Inhibition concentration against tyramine oxidase of Arthrobacter spp.; Partially irreversible inhibition

SMILES	pKa ([1]; read-out: pKa)	IC50 [4]	further results
Cc1ccc([C@@]2(F)C[C@@H]2N)cc1	7.04		IC50 [2]: 51 µM
NC1CC1c1ccccc1 (stereo not drawn)	8.5		IC50 [3]: 33 µM
N[C@@H]1C[C@H]1c1ccccc1 (relative stereo) [TRANYLCYPROMINE HYDROCHLORIDE]	8.47	35 µM	
Cl.NC1CC1(F)c1ccc(Cl)cc1 (stereo in doubt)			pKa [1]: 6.81; IC50 [7]: 89 µM
NNC(N)=O [HYDRAZINECARBOXAMIDE]			IC50 [6]: 6.7 µM

Second part, led by results:

pKa ([1]; read-out: pKa)	IC50 [4]	SMILES	further results
7.31	8.1 µM	N[C@@H]1C[C@]1(F)c1ccc(F)cc1 (relative stereo)	
7.41	0.39 µM	Cc1ccc([C@@]2(F)C[C@H]2N)cc1 (relative stereo)	IC50 [5]: 6.7 µM; IC50 [6]: 6.7 µM
6.98		N[C@@H]1C[C@]1(F)c1ccccc1 (relative stereo)	IC50 [7]: 190 µM
7.35	3.6 µM	N[C@H]1C[C@]1(F)c1ccccc1 (relative stereo)	
6.88		N[C@H]1C[C@]1(F)c1ccc(F)cc1 (relative stereo)	IC50 [7]: 75 µM
7.19	3.7 µM	NC1CC1(F)c1ccc(Cl)cc1 (trans isomer)	
